High-throughput results (PubChem BioAssay)
Fibroblast inh: antiproliferative effect on LL 47 fibroblasts – human, LL 47 cells, CellTiter-Glo luminescence, primary screen. actives 1.1% (n = 85,000). AID 719, 2007. viability, % at 10 µM. LL 47 human lung fibroblast viability, ATP luminescence; hits give low values;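 active = viability at or below 50% in the single dose screen; inactive = viability above 50%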;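 note: compound exposure lasted 72 h before the ATP readout; 100% = median luminescence of untreated cell-only wells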
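Times – overnight cell rest, 72 h compound treatment at 37 °C · Test system – human lung fibroblast line LL 47, low passage · Amount – 1,150 cells in each well · Controls – cell-only wells, no compound · Doses – 0.1% DMSO in all compound wells · Measured by – CellTiter-Glo luminescence · Buffer or medium – IMEM plus 15% FBS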
H69AR growth 86K: proliferation blockers of H69AR lung cancer cells, primary screen, cell-based, human, 86K library; viability, % at 10 µM; H69AR lung tumor viability, ATP luminescence, 72 h; hits give low values; AID 598, 2007; actives 6% (n = 85,000);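 active = viability at or below 40%; inactive = viability above 40%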;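 note: multidrug resistant small cell line overexpressing MRP-1 efflux transporter; 100% = mean luminescence of untreated control wells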
Jurkat viability: cytotoxicity toward Jurkat T cells, primary screen, cytotoxicity control, cell-based, Jurkat E6.1, 60K MLSMR library | Jurkat E6.1 viability, ATP luminescence, 48 h | inhibition, % at 4 µM | actives 1.2% (n = 56,000) | AID 463, 2006;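 active = inhibition above the mean inhibition of all tested compounds plus 3 SD, cut at about 28% in these data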
HUVEC inhibit: inhibitors of HUVEC proliferation, primary screen, cell-based, 384-well; CellTiter-Glo luminescence, 72 h; hits give low values; actives 1.1% (n = 86,000); viability, % at 10 µM (by protocol);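 active = viability at or below 30%; inactive = viability above 30%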;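 note: 100% = median luminescence of DMSO-only cell control wells on each plate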
PTK2B oligo ant: antagonists of Pyk2 self-association, primary screen, Q293 cells, FERM NanoBiT luminescence, HTS | hits give low values | Protein-tyrosine kinase 2-beta (Homo sapiens), Q14289 | z-score (the deposit names both 25 µM and 10 µM) | actives 0.83% (n = 99,000) | AID 1347419, 2020;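 active = Z-score of -3 or lower, scaled per plate to the spread of control and sample wells; inactive = z-score above -3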;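 note: negative z-score means lost luminescence so less FERM oligomerization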
Target sequence (Q14289 whole entry, looked up): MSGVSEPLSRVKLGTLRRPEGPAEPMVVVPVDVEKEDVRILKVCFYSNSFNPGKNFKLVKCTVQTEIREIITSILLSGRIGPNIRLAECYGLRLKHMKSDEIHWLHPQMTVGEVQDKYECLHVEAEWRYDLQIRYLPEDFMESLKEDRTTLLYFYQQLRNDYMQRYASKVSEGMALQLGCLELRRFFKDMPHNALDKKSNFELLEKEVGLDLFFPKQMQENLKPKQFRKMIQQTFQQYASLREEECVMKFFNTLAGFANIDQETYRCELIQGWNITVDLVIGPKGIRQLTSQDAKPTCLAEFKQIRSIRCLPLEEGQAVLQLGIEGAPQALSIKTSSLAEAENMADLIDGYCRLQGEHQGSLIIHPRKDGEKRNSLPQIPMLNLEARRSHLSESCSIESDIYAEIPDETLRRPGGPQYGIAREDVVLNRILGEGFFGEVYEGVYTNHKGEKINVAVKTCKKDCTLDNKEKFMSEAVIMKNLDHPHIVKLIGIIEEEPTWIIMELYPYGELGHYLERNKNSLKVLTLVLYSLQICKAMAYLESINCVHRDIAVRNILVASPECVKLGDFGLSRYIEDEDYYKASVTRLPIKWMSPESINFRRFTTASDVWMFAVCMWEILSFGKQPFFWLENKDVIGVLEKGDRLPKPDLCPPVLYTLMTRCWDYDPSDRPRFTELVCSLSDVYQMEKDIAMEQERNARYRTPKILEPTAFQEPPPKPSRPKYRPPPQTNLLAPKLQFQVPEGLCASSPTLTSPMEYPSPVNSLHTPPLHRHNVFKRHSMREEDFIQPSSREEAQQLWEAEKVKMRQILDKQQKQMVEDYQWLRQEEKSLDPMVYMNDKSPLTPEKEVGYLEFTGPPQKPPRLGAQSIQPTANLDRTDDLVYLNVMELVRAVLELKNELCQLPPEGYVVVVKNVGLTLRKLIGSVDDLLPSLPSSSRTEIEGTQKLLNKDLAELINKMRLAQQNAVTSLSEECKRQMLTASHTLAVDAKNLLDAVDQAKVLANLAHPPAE
MT1-MMP txn act: MT1-MMP promoter reporter activation – cell-based, luciferase luminescence, primary screen. HT1080 MT1-MMP promoter luciferase reporter, overnight; hits give high values. activation factor at 10 µM. actives 0.16% (n = 86,000). AID 750, 2007;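 active = activation factor of at least 2 for MT1-MMP transcription at 10 µM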
* = called active by the depositor; / = no result given. Sampled rows, rich in hits. Any-hit rate of the full collection: about 5.9%.

SMILES	Fibroblast inh	H69AR growth 86K	Jurkat viability	HUVEC inhibit	PTK2B oligo ant	MT1-MMP txn act
CCCCn1c(=O)c(C(=O)NCc2ccncc2)c(O)c2ccccc21	100	75	3	123	-0.53	1.2
CCCNC(=O)c1c(N)n(Cc2ccco2)c2nc3ccccc3nc12	92	26*	/	65	/	1
O=C(Nc1cccnc1)c1c(O)c2c(n(Cc3ccccc3)c1=O)CCCC2	103	86	6	94	1.7	1.1
COc1ccccc1N1CCN(Cc2ccc(Br)s2)CC1	95	94	-4	120	0.63	1.1
CC1(C)COC(Nc2ccc(Cl)cc2)=N1	99	95	-2	107	-0.52	/
CCCN1[C@@H]2C[C@@H](O)CC[C@@H]2C[C@H]1C(=O)OC	/	/	/	/	/	1.2
CCC(=NCc1ccco1)c1c(O)n(C2CCCCC2)c(=O)[nH]c1=O	99	32*	-3	102	-0.25	1
Cc1nn(-c2ccccc2)c(Cl)c1C1C(C#N)=C(N)Oc2c1c(=O)oc1ccccc21 (centres undefined)	89	86	-3	89	-3.2*	1.1
CCCC(=O)OCC[N+](C)(C)C	92	101	/	100	/	1.2
N#CC1=C(N)Oc2c(c(=O)oc3ccccc23)C1c1cccnc1 (centres undefined)	97	92	/	90	-0.94	1.2
CN1/C(=C\C=C\C2=[N+](C)c3ccc4ccccc4c3C2(C)C)C(C)(C)c2ccccc21	1.6*	0.1*	/	2.0*	/	/
CCCCCCn1c(O)c(C=NC2CCCCC2N)c(=O)[nH]c1=O (centres undefined)	81	29*	-6	5.0*	/	1.3
CCCCCCCC(=O)NC(Oc1ccccc1[N+](=O)[O-])C(Cl)(Cl)Cl (centres undefined)	97	94	/	105	-0.96	1
CCCCn1c(=O)c(C(=O)Nc2ccccc2S(N)(=O)=O)c(O)c2ccccc21	104	23*	-4	74	-1.1	1.3
O=c1[nH]c(=O)n(CCc2ccccc2)c(O)c1C=NCc1ccc2c(c1)OCO2	80	35*	/	71	-0.51	1
CC(C)C12CN3CC(C(C)C)(CN(C1)C3c1cccnc1)C2=O (centres undefined)	97	94	/	97	-0.58	1.1
O=C1NC(=O)C2(Cc3ccccc3N3CCOCC32)C(=O)N1c1ccccc1 (centres undefined)	94	19*	/	72	0.7	1.3
COc1ccccc1N=Cc1c(O)n(C)c(=O)n(C)c1=O	93	1.3*	-1	97	1.3	1.5
CCC(=NCCO)c1c(O)n(-c2ccc(Cl)cc2)c(=O)[nH]c1=O	89	83	-2	81	1.5	1
O=C(Nc1ccc(Br)cc1)c1nn(C23CC4CC(CC(C4)C2)C3)cc1Br	/	/	/	/	-0.55	/
Nc1c(C(=O)NCc2ccco2)c2nc3ccccc3nc2n1CCN1CCCCC1	60	1.2*	/	19*	-0.56	1.1
CC(=O)c1ccc2c(c1)C1C(Cl)C(Sc3ccccc3[N+](=O)[O-])CC1C(c1ccccc1[N+](=O)[O-])N2 (centres undefined)	89	70	/	74	-3.4*	1.3
O=P(O)(O)Cc1ccccc1OP(=O)(c1ccccc1)c1ccccc1	104	91	7	97	1	1.1
Cc1[nH]c2c(C(F)(F)F)cccc2c1CCN	71	18*	53*	83	-0.01	1.4
O=P(O)(O)C#Cc1ccccc1	106	81	-2	86	/	1.1
SMILES	Fibroblast inh	H69AR growth 86K	Jurkat viability	HUVEC inhibit	PTK2B oligo ant	MT1-MMP txn act
Cn1c(O)c(C=Nc2ccc(Cl)cc2)c(=O)n(C)c1=O	108	97	-7	82	0.45	1.1
CN1C[C@H](CNC(=O)OCc2ccccc2)C[C@@H]2c3cccc4c3c(cn4C)C[C@H]21	76	1.7*	/	3.9*	/	1.4
CCCCNC(=O)c1c(N)n(CCCOC)c2nc3ccccc3nc12	/	/	/	/	-1.7	1.2
NS(=O)(=O)c1ccc(N=Cc2c(O)n(C3CCCCC3)c(=O)n(C3CCCCC3)c2=O)cc1	39*	0.9*	1	1.8*	-1	1.1
CCOP(=O)(CN(CC)CCNP(=O)(OCC)OCC)OCC	100	87	/	97	0.08	1.3
O=C(Nc1ccncc1)c1c(O)c2ccccc2n(Cc2ccccc2)c1=O	92	17*	/	99	/	1.1
CCCC/C=C/[C@@H](NP(=O)(c1ccccc1)c1ccccc1)c1ccccc1OC	/	/	/	/	/	1
CCOC(=O)C(C)(CC)NC(=O)CSP(=S)(OCC)OCC (centres undefined)	109	94	/	104	0.51	1.2
CN1CSC(=S)N(C)C1	99	28*	/	102	0.76	/
CC(C)CNC(=O)c1c(N)n(Cc2ccco2)c2nc3ccccc3nc12	76	34*	/	66	0.66	1.1
COC(=O)C1CN(C#N)N(c2ccc(Cl)cc2)C12c1ccccc1-c1ccccc12 (centres undefined)	2.1*	2.3*	/	2.4*	-2.9	0.1
O=C(NC[P+](=O)O)OCc1ccccc1	102	87	-1	93	0.42	1
Cc1n[nH]c(C)c1CCN	106	101	-2	102	2.6	1.1
CCOc1ccccc1-n1c(O)c(C=NCc2ccc3c(c2)OCO3)c(=O)[nH]c1=O	96	101	0	97	-0.03	1.2
CCC(CC)C1C(C#N)=C(N)Oc2c1c(=O)oc1ccccc21 (centres undefined)	88	37*	/	87	-1.4	1.2
CC1CCC/C=C/C2CC(O)CC2C(O)/C=C/C(=O)O1 (centres undefined)	11*	2.9*	/	8.3*	0.56	/
CN(C)c1ccc(C(=O)c2ccc(N(C)C)cc2)cc1	55	16*	/	41	-1	1.7
CCCCCCn1c(=O)c(C(=O)Nc2ccncc2)c(O)c2ccccc21	55	12*	-4	63	/	0.9
C(#CCN1CCOCC1)COCc1ccccc1	94	101	-4	87	0.83	1.2
CCOC(=O)c1c(-c2ccc(OC)cc2)oc2ccc(OC(=O)N(C)C)cc12	103	33*	-4	72	-1.5	1.3
COc1ccc(Oc2cc(NC(=O)c3nn(C)cc3[N+](=O)[O-])cc([N+](=O)[O-])c2)cc1	/	/	/	/	-3.7*	/
COCCOC(=O)c1c(N)n(Cc2ccco2)c2nc3ccccc3nc12	100	50	/	93	-0.49	1.1
O=P1(Nc2ccc(F)cc2)COc2ccccc2OC1	97	99	-11	94	0.04	1.2
CCC(=NCCCN(CC)CC)c1c(O)n(C2CCCCC2)c(=O)[nH]c1=O	93	88	-1	95	0.34	1
